Square brackets hold non-standard residues; d marks the D form. Peptide text beside a SMILES is read from it. GABA = NCCCC(=O)O
Key:
[1] = target: Substance-P receptor (Cavia porcellus, UniProt P30547); assay: Agonistic activity at neurokinin-1 (NK-1) receptor in guinea pig ileum longitudinal smooth muscle; format: functional, tissue-based
Summary of the method: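 Guinea pig ileum longitudinal smooth muscle-myenteric plexus strip (NK-1); isotonic contractions at 35 °C with atropine, mepyramine, methysergide and indomethacin (each 1 µM). Equipotent molar ratios converted to EC50 using mean EC50 of standard agonist.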

[2] = target: T1, Substance-K receptor (Rattus norvegicus, UniProt P16610); assay: Agonist activity was measured at neurokinin-2 receptor in the rat colon muscularis mucosae; format: functional, tissue-based, Muscularis mucosa
T1 sequence (P16610 whole entry): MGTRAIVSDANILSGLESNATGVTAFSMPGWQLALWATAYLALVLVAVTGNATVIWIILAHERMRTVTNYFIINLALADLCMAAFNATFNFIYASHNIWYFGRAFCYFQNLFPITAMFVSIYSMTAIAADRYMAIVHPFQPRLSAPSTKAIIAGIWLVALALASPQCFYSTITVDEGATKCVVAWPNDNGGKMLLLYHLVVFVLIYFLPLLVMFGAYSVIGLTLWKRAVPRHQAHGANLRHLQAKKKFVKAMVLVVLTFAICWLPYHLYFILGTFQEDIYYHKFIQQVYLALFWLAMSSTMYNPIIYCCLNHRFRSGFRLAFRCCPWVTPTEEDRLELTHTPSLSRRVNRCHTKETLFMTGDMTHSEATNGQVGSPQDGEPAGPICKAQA
Summary of the method: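 Rat colon muscularis mucosae strip (NK-2); isotonic contractions at 35 °C with atropine, mepyramine, methysergide and indomethacin (each 1 µM). Equipotent molar ratios converted to EC50 using mean EC50 of standard agonist.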

[3] = target: Substance-P receptor (Cavia porcellus) (UniProt P30547); assay: Antagonistic activity against the highly selective tachykinin receptor 1 in guinea pig ileum; format: functional, tissue-based
[4] = target: T2, Substance-K receptor (Rattus norvegicus) (UniProt P16610); assay: Antagonistic activity at tachykinin receptor 2 in the rat colon muscularis mucosae; C= Partial agonist; format: functional; settings: filed as partial agonist
T2 sequence (whole entry): T1 sequence (P16610 whole entry)
Summary of the method: (§1)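 Rat colon muscularis mucosae, isotonic contractions at 35 °C with atropine, mepyramine, methysergide, indomethacin (1 µM each). Dose ratio from rightward shift of agonist concentration-response curve with antagonist present; pKB = log[DR - 1] - log[B], B = molar antagonist concentration.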

[5] = target: T2, Substance-K receptor (Rattus norvegicus); assay: Antagonistic activity against the highly selective tachykinin receptor 2 in rat colon muscularis mucosae; format: functional; summary of the method: as §1

Chain of Substance-P receptor (Cavia porcellus) (P30547 whole entry): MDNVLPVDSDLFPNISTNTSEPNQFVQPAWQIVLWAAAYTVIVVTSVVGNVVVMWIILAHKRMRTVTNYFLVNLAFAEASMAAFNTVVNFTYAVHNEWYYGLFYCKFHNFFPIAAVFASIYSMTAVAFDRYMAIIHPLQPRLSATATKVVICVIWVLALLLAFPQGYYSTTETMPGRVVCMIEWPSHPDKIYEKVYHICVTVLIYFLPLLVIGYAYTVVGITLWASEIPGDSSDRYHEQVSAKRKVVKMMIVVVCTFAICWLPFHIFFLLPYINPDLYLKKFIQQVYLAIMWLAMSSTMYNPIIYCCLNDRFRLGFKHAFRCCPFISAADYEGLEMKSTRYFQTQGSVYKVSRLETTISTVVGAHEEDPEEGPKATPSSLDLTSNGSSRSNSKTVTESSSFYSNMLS
Chain of Substance-P receptor (P30547 whole entry): as above

Row | SMILES | EC50 [1] [µM] | EC50 [2] [µM] | pKB [3] | pKB [4] | pKB [5]
1 | CC(C)C[C@H](NC(=O)CNC(=O)[C@H](Cc1ccccc1)NC(=O)[C@H](Cc1ccccc1)NC(=O)CCCN)C(=O)N[C@@H](Cc1c[nH]c2ccccc12)C(N)=O (H-[GABA]FFGLW-NH2) | 4.38 | > 16 | – | – | –
2 | CSCC[C@H](NC(=O)[C@H](CC(C)C)N1CCC2(CCCN2C(=O)[C@H](Cc2ccccc2)NC(=O)[C@H](Cc2ccccc2)NC(=O)CCCN)C1=O)C(N)=O (stereo partly specified) | – | – | 5.6 | Partial agonist | –
3 | CC(C)C[C@@H](C(=O)NC(Cc1c[nH]c2ccccc12)C(N)=O)N1CCC2(CCCN2C(=O)[C@H](Cc2ccccc2)NC(=O)[C@H](Cc2ccccc2)NC(=O)CCCN)C1=O (stereo partly specified) | – | – | 6.62 | – | 5.27
4 | CC(C)C[C@@H](C(=O)N[C@H](Cc1ccccc1)C(N)=O)N1CCC2(CCCN2C(=O)[C@H](Cc2ccccc2)NC(=O)[C@H](Cc2ccccc2)NC(=O)CCCN)C1=O (stereo partly specified) | – | – | 6.28 | – | 5.36
5 | CC(C)C[C@@H](C(=O)N[C@H](CC1CCCCC1)C(N)=O)N1CCC2(CCCN2C(=O)[C@H](Cc2ccccc2)NC(=O)[C@H](Cc2ccccc2)NC(=O)CCCN)C1=O (stereo partly specified) | – | – | 6.43 | – | 5.86
6 | CC(C)C[C@@H](C(=O)NC(CCc1ccccc1)C(N)=O)N1CCC2(CCCN2C(=O)[C@H](Cc2ccccc2)NC(=O)[C@H](Cc2ccccc2)NC(=O)CCCN)C1=O (stereo partly specified) | – | – | 6.64 | – | 5.84
7 | CNC(=O)[C@H](CC(C)C)N1CCC2(CCCN2C(=O)[C@H](Cc2ccccc2)NC(=O)[C@H](Cc2ccccc2)NC(=O)CCCN)C1=O (stereo partly specified) | – | – | < 4.5 | – | < 4.5
8 | CSCC[C@@H](NC(=O)[C@H](CC(C)C)N1CCC2(CCCN2C(=O)[C@H](Cc2ccccc2)NC(=O)[C@H](Cc2ccccc2)NC(=O)CCCN)C1=O)C(N)=O (stereo partly specified) | – | – | 5.66 | – | < 4.5

— ChEMBL document CHEMBL1125115 (J Med Chem, 1990)
